The results in this text go back to ChEMBL document CHEMBL1138890, “Development of N-2,4-pyrimidine-N-phenyl-N'-alkyl ureas as orally active inhibitors of tumor necrosis factor alpha (TNF-alpha) synthesis. Part 2” (Bioorg Med Chem Lett, 2006).

The IC50 is the point on the concentration scale where inhibition reaches its midpoint. A word on the inhibition: it is how much of the control response was suppressed. A word on the solubility: it is the dissolved amount per volume that the medium holds. As a reminder, the bioavailability is dose-corrected exposure relative to a reference, in per cent. In general, half-life refers to the time in which the quantity being followed falls by half.

In data set [1] the test system is THP-1. Put plainly: Inhibition of LPS-stimulated TNFalpha production in human THP1 cells. The data set is classed as functional, cell-based.
Data set [2] deals with THP-1. Briefly: Inhibition of LPS-stimulated TNFalpha production in human THP1 cells at 10 uM. The format is functional.
Another data set concerns Rattus norvegicus. Briefly: Reduction in severity of cartilage damage in Sprague-Dawley rat at 25 mg/kg. The data set is classed as functional. Details: scale not given: the % may be the effect or the level left. In a few lines:
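Osteoarthritis was induced in male Sprague–Dawley rats (200–225 g) under anesthesia by injecting 20 µL of 10 mg/mL monosodium iodoacetate into the patellar ligament region of the left knee, flexed 90°. Groups of 15 were dosed BID (about every 12 h) for 7 days with 25 mg/kg compound or vehicle (2.5 mL/kg). On day 22 the left joint was fixed in 10% formalin for 24–48 h and the tibial cartilage surface imaged. Damage severity was compared with vehicle (P < 0.05).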

Data set [3] can be described thus: Solubility in Sprague-Dawley rat. The data set is classed as ADME, organism-based.
Data set [4] in a line: Metabolism measured as percent loss of compound in Sprague-Dawley rat hepatocytes after 4 hrs. The data set is classed as ADME, cell-based, Hepatocyte. Particulars: read-out: Activity. The method in brief: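 Compound incubated with plated Sprague–Dawley rat hepatocytes for 4 h. Metabolism expressed as percent loss of parent compound.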
The nature of data set [5]: Bioavailability in po dosed Sprague-Dawley rat. The data set is classed as ADME, organism-based. As to conditions: in vivo.
Data set [6] can be described thus: Half life in Sprague-Dawley rat. The format is ADME, organism-based. As to conditions: in vivo.
Data set [7] can be described thus: Bioavailability in Sprague-Dawley rat. The format is ADME, organism-based. As to conditions: in vivo.

In brackets after ≈: the same amount, converted by molar mass.

On to `CC(C)Nc1nccc(N(C(=O)NCC2CCNCC2)c2ccc(F)cc2)n1`, for which, in the data set with THP-1 [1], the midpoint of inhibition, the IC50, lay at 16 nM.

`CC(C)NC(=O)N(c1ccc(F)cc1)c1ccnc(NC(C)C)n1` gave an IC50 in the data set on THP-1 [1] of 74 nM. `CCNC(=O)N(c1ccc(OC)cc1)c1ccnc(N[C@@H](C)COC)n1` gave an IC50 in the data set with THP-1 [1] of 819 nM. The compound `O=C(NCc1ccccc1Cl)N(c1ccc(F)cc1)c1ccnc(Nc2c(F)cccc2F)n1` registered an inhibition at 10 µM in the data set with THP-1 [2] of 25%. Same read-out and setting: under `CNc1nccc(N(C(=O)NCc2ccccc2Cl)c2ccc(OC)cc2)n1` stands 3%. For `CCNC(=O)N(c1ccc(OCC)cc1)c1ccnc(N[C@@H](C)COC)n1`, in the data set on THP-1 [1], the IC50 came to 276 nM. For `CCCCNC(=O)N(c1ccc(OC)cc1)c1ccnc(N[C@@H](C)COC)n1`, the IC50 in the data set with THP-1 [1] stood at 324 nM. Still for that read-out and setting: under `CCOc1ccc(N(C(=O)NCc2ccccc2Cl)c2ccnc(N[C@@H](C)COC)n2)cc1` stands 56 nM; under `C[C@H](Nc1nccc(N(C(=O)NCc2ccccc2Cl)c2ccc(F)cc2)n1)C(C)(C)O`, 14 nM. `CCNC(=O)N(c1ccc(OC)cc1)c1ccnc(N[C@@H](C)C(C)(C)O)n1`: half-maximal inhibition in the data set on THP-1 [1] (IC50) required 28 nM. Besides, the Activity in the data set on Rattus norvegicus is reported as 24%. This compound returned a solubility in data set [3] of 240 µg/mL (≈ 643 µM). Further, the metabolised at 4 h in data set [4] amounted to 32%. For the same compound, in data set [5], the bioavailability was 15%.

With `COC[C@H](C)Nc1nccc(N(C(=O)NCc2ccc(Cl)cc2Cl)c2ccc(OC)cc2)n1`, in the data set with THP-1 [1], the IC50 was determined as 611 nM. The same measure, in the same setting: with `CC(C)Nc1nccc(N(C(=O)NCc2ccccn2)c2ccc(F)cc2)n1` the figure was 30 nM; with `COC[C@H](C)Nc1nccc(N(C(=O)NCc2ccc(Cl)c(Cl)c2)c2ccc(OC)cc2)n1`, 2070 nM. Regarding `CC(C)Nc1nccc(N(C(=O)NCc2ccncc2)c2ccc(F)cc2)n1`, the IC50 with THP-1 [1] was 4 nM. In turn, `O=C(NCc1ccccc1Cl)N(c1ccc(F)cc1)c1ccnc(NC2CCOCC2)n1` gave an IC50 in the data set on THP-1 [1] of 16 nM. In the data set with THP-1 [2], `CN(C)c1nccc(N(C(=O)NCc2ccccc2Cl)c2ccc(F)cc2)n1` showed an inhibition at 10 µM of 35%. For the compound `COc1ccc(N(C(=O)NCc2ccccc2OC)c2ccnc(N[C@@H](C)C(C)(C)O)n2)cc1`, the midpoint of inhibition in the data set on THP-1 [1], the IC50, lay at 15 nM.

In the data set with THP-1 [1], `CCNC(=O)N(c1ccc(OC)cc1)c1ccnc(NC(C)C)n1` showed an IC50 of 80 nM. Turning to `COc1ccc(N(C(=O)NCc2ccccc2Cl)c2ccnc(N[C@@H](C)C(C)(C)O)n2)cc1`, the 50% inhibitory concentration (IC50) in the data set on THP-1 [1] came to 9 nM. In data set [3], this compound gave a solubility of less than 10 µg/mL. The metabolised at 4 h in data set [4] came out at 32%. Further, the half-life in data set [6] was 1.9 h. In data set [7], this compound gave a bioavailability of 1.9%.

In the data set on THP-1 [1], `COc1ccc(N(C(=O)NCc2ccccc2C)c2ccnc(N[C@@H](C)C(C)(C)O)n2)cc1` registered an IC50 of 37 nM.

Regarding `CC(C)Nc1nccc(N(C(=O)NCCN2CCNCC2)c2ccc(F)cc2)n1`, in the data set with THP-1 [1], the IC50 amounted to 119 nM. `COc1ccc(N(C(=O)NCc2ccccc2Cl)c2ccnc(NC(C)C)n2)cc1` came in with an IC50 in the data set with THP-1 [1] of 16 nM. `COC[C@H](C)Nc1nccc(N(C(=O)NC2CCCCC2)c2ccc(OC)cc2)n1`: the concentration for half-maximal inhibition (IC50) in the data set on THP-1 [1] was 467 nM.

As for `CC(C)Nc1nccc(N(C(=O)NCCN2CCN(C(=O)OC(C)(C)C)CC2)c2ccc(F)cc2)n1`, the IC50 in the data set with THP-1 [1] was found to be 277 nM. On the same count and under the same terms, under `COC[C@H](C)Nc1nccc(N(C(=O)NCc2ccccc2Cl)c2ccc(OC)cc2)n1` stands 148 nM; under `CC(C)Nc1nccc(N(C(=O)NCC2CCN(C(=O)OC(C)(C)C)CC2)c2ccc(F)cc2)n1`, 1160 nM. Consider `CCNC(=O)N(c1ccc(F)cc1)c1ccnc(NC2CCOCC2)n1`, for which the IC50 with THP-1 [1] is 86 nM. This compound also registered an Activity in the data set on Rattus norvegicus of 16%. This compound also yielded a solubility in data set [3] of 25 µg/mL (≈ 69.6 µM). Besides, in data set [4], the metabolised at 4 h is 16%. In data set [6], this compound showed a half-life of 0.46 h. The same compound gave a bioavailability in data set [7] of 13.2%. As for `COC[C@H](C)Nc1nccc(N(C(=O)NCc2ccccc2Cl)c2ccc(F)cc2)n1`, the IC50 in the data set with THP-1 [1] was 236 nM.
